From ChEMBL document CHEMBL1134962, “Facilely accessible multidrug resistance modulator derived from sucrose” (2002)

Assays:
Assay type in all cases: functional, Homo sapiens
KB 3-1 [1] = experiment: Cytotoxicity against KB-3-1 cells was determined when administered at 3 ug/mL
Procedure, shortened: (§1)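 Parental KB-3-1 cells grown in RPMI 1640 with glutamine, kanamycin and 10% newborn calf serum. 10,000 cells per well were preincubated 24 h at 37 °C in 5% CO2. The test sample was then added alone and incubated 48 h. MTT was added for 3 h, and the formazan was extracted with DMSO before the colorimetric read.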

KB 3-1 [2] = experiment: Cytotoxicity against KB-3-1 cells was determined when administered at 1 ug/mL; procedure, shortened: as §1
KB [3] = experiment: Percentage inhibition of growth against KB-C2 cells in the presence of colchicine(0.1 ug/mL) was determined when administered at 1 ug/mL
Procedure, shortened: (§2)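 Multidrug-resistant KB-C2 cells were selected from KB-3-1 and kept in colchicine-containing RPMI 1640 with glutamine, kanamycin and 10% newborn calf serum. 10,000 cells per well were preincubated 24 h at 37 °C in 5% CO2. Colchicine plus the test sample were added together and incubated 48 h. Growth was read by MTT (3 h), with the formazan extracted in DMSO.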

KB [4] = experiment: Percentage inhibition of growth against KB-C2 cells in the presence of colchicine(0.1 ug/mL) was determined when administered at 10 ug/mL; procedure, shortened: as §2
KB 3-1 [5] = experiment: Cytotoxicity against KB-3-1 cells was determined when administered at 10 ug/mL; procedure, shortened: as §1
KB [6] = experiment: Percentage inhibition of growth against KB-C2 cells in the presence of colchicine(0.1 ug/mL) was determined when administered at 3 ug/mL; procedure, shortened: as §2
KB [7] = experiment: Percentage inhibition of growth against KB-C2 cells in the presence of colchicine (0.1 ug/mL) was determined when administered at 3 ug/mL; procedure, shortened: as §2

SMILES	Growth inhibition (KB 3-1 [1])	Growth inhibition (KB 3-1 [2])	Growth inhibition (KB [3])	Growth inhibition (KB [4])	Growth inhibition (KB 3-1 [5])	Growth inhibition (KB [6])	Growth inhibition (KB [7])
CC(C)CC(=O)OC[C@H]1O[C@H](O[C@]2(COC(=O)CC(C)C)O[C@H](COC(=O)CC(C)C)[C@@H](OC(=O)CC(C)C)[C@@H]2OC(=O)CC(C)C)[C@H](OC(=O)CC(C)C)[C@@H](O)[C@@H]1O	16%	18%	23%	92%	93%	60%	–
CC(C)CC(=O)OC[C@H]1O[C@@](COC(=O)CC(C)C)(O[C@H]2O[C@H](CO)[C@@H](OC(=O)CC(C)C)[C@H](O)[C@H]2OC(=O)CC(C)C)[C@@H](OC(=O)CC(C)C)[C@@H]1OC(=O)CC(C)C	10%	2%	39%	88%	40%	79%	–
CC(C)CC(=O)OC[C@H]1O[C@@](COC(=O)CC(C)C)(O[C@H]2O[C@H](CO)[C@@H](O)[C@H](O)[C@H]2OC(=O)CC(C)C)[C@@H](OC(=O)CC(C)C)[C@@H]1OC(=O)CC(C)C	21%	10%	40%	93%	92%	76%	–
CC(C)CC(=O)OC[C@H]1O[C@@](COC(=O)CC(C)C)(O[C@H]2O[C@H](CO)[C@@H](O)[C@H](OC(=O)CC(C)C)[C@H]2OC(=O)CC(C)C)[C@@H](OC(=O)CC(C)C)[C@@H]1OC(=O)CC(C)C	16%	6%	18%	94%	66%	53%	–
CC(C)CC(=O)OC[C@H]1O[C@@](COC(=O)CC(C)C)(O[C@H]2O[C@H](COC(=O)CC(C)C)[C@@H](OC(=O)CC(C)C)C(OC(=O)CC(C)C)[C@H]2OC(=O)CC(C)C)[C@@H](OC(=O)CC(C)C)[C@@H]1OC(=O)CC(C)C (stereo partly specified)	15%	10%	4%	24%	25%	12%	–
CC(C)CC(=O)O[C@@H]1[C@@H](OC(=O)CC(C)C)[C@@H](O[C@]2(CO)O[C@H](CO)[C@@H](OC(=O)CC(C)C)[C@@H]2OC(=O)CC(C)C)O[C@H](CO)[C@H]1OC(=O)CC(C)C	8%	9%	65%	97%	98%	–	92%
